The structures appear in SMILES notation. Hit rate of the full screen: of about 300,000 compounds, about 4,400 (1.5%) were called active.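 The calls were made as follows: active = mean inhibition across valid replicates above about 55% (limit read from the data); inconclusive = mean below that limit but half or more replicates reach it; inactive = mean below it, under half of replicates reach it.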 What follows is part of a selection rich in actives, with near analogues and random picks from the rest.

As a reminder, the inhibition is the change of the read-out against control, counted positive when it falls.

This assay can be described thus: Trypanosoma cruzi replication blockers in host cells – luminescence, NIH3T3 host cells, primary screen (AID 1885).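 Also: signal also drops with host cell toxicity which is not excluded here; 0% = plate median of DMSO wells and 100% = zero luminescence signal; higher percent means less beta-gal luminescence so fewer parasites.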 The note with it: T. cruzi beta-gal in NIH3T3, luminescence, 90 h; stronger effect = higher value; concentration not given here. An outline of the steps:
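Assay system: NIH/3T3 host cells with β-galactosidase reporter T. cruzi; input: 5,000 host fibroblasts per well; compound: single 50 nL compound addition per well in DMSO; timing: ≥90 h infection period, 3 h prior cell attachment; measured by: GalScreen β-gal luminescence, detergent lysis, 60 min; evaluation: percent inhibition of parasite-derived β-gal signal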
For `Cc1ccc(-c2nn(CCC#N)cc2C(=O)O)cc1C`, the inhibition is -14.3% (inactive).

For `CCOc1ccc(-c2cc(C)[n+](CCN(CC)CC)c(-c3ccc(OCC)cc3)c2)cc1`, the inhibition is 64.1% (active).

As to `COc1ccccc1-n1c(O)c(C=NC2CC2)c(=O)[nH]c1=O`, the inhibition was -10.6% (inactive).

On to `C=CCN1C(=O)NC(=O)/C(=C/c2ccc(OCC(=O)Nc3ccc(C)cc3)cc2)C1=O`, for which the inhibition is 12.8% (inactive).

In the case of `CC(C)Oc1cccc(C(=O)C2CCCN(C3CCOCC3)C2)c1` (stereo not given), the inhibition is -14% (inactive).

For `COc1cccc(OC)c1C(=O)NC(=S)N1C[C@H]2C[C@H](C1)c1cccc(=O)n1C2`, the inhibition was 0.307% (inactive).

In the case of `CCCCCCCCCCCCn1ccc(=N)cc1`, the inhibition was 58.9% (active).

As for `O=C(NCC(c1cccnc1)N1CCN(c2ccccc2)CC1)Oc1ccccc1` (stereo not given), the inhibition was 64.2% (active).

For `COc1ccc(CNCCc2ccc3c(c2)OCO3)c(OC)c1OC`, the inhibition was 50.2% (inactive).

For the compound `CC(=O)c1c(O)n(C2CCCCCC2)c(=O)[nH]c1=O`, the inhibition is -10.9% (inactive).

As for `C[C@@]1([C@@H](NP(=O)(c2ccccc2)c2ccccc2)c2ccccc2)C[C@H]1CCO`, the inhibition is 1% (inactive).

As for `c1ccc(CCN2CCC3(CC2)OCCO3)cc1`, the inhibition was 8.57% (inactive).

Turning to `O=C(NC(c1ccc(Cl)cc1)P(=O)(Oc1ccccc1)Oc1ccccc1)OCc1ccccc1` (stereo not given), the inhibition is 12.3% (inactive).

For `COc1ccc(N2C(=O)/C(=C/c3ccco3)C(=O)NC2=S)cc1`, the inhibition is -2.75% (inactive).

In the case of `COc1ccc(-n2c(O)c(C(C)=Nc3ccc4c(c3)CCC4)c(=O)[nH]c2=O)cc1`, the inhibition was -27.7% (inactive).

In the case of `CCOP(=O)(OCC)C(NC(=O)NC)C(N)=O` (stereo not given), the inhibition was 2.29% (inactive).

For the compound `COc1ccc(CNCCc2c[nH]c3ccccc23)cc1OC`, the inhibition was 8.16% (inactive).

`COC(=O)C(c1ccccc1)N1CCCCCC1` (stereo not given): the inhibition is -2.88% (inactive).

Consider `COc1ccccc1N1CCN(C(CNC(=O)Oc2ccccc2)c2cccnc2)CC1` (stereo not given), for which the inhibition was 61.2% (active).

Consider `O=C(c1ccccc1[N+](=O)[O-])N1CCC2(CC1)OCCO2`, for which the inhibition was -12.5% (inactive).

Consider `CCOc1ccc(CN(CCCl)CCCl)cc1C(=O)OC`, for which the inhibition is -1.04% (inactive).

Take `CCN1CC2C3CCC(C)(O3)C2C1` (stereo not given): the inhibition was -4.25% (inactive).

With `Cc1ccc(C2CN(C)CC2C(=O)c2ccc(F)cc2)cc1` (stereo not given), the inhibition was -5.25% (inactive).

With `COc1cc(C(c2c(O)c3ccccc3oc2=O)c2c(C)n(C)n(-c3ccccc3)c2=O)ccc1O` (stereo not given), the inhibition is -33% (inactive).

Regarding `CN1C2C=C(N(C(=O)c3ccc(Cl)cc3)c3ccccc3)CC1CC2` (stereo not given), the inhibition is 9.22% (inactive).

Turning to `CC1=C(C(=O)Nc2ccccc2)SCCO1`, the inhibition was -24.2% (inactive).

Turning to `CC1=CC(=Cc2sc3ccccc3[n+]2C)C=C(C)O1`, the inhibition is 81.1% (active).

Turning to `CN1CCC(OC(=O)c2cccc(F)c2)CC1`, the inhibition is 58.3% (active).

In the case of `O=C1N=c2ccccc2=C/C1=C\c1c(O)[nH]c(=S)[nH]c1=O`, the inhibition is -14% (inactive).

In the case of `COc1ccc(Br)cc1CNCCc1cccc(Cl)c1`, the inhibition was 56.8% (active).

Take `Cc1ccc(C)c(NC2=NCCCS2)c1`: the inhibition is 8.9% (inactive).

`CCc1nc2ccccc2c(=O)n1-c1cccc(OC)c1`: the inhibition was -3.64% (inactive).

In the case of `COc1cccc(CN2CCCC(C(=O)c3ccccc3SC)C2)c1O` (stereo not given), the inhibition is 0.0491% (inactive).

For `CC(C)c1ccc(-n2c(O)c(/C=N/N3CCOCC3)c(=O)[nH]c2=S)cc1`, the inhibition was -9.55% (inactive).

In the case of `CCC/C(=N\O)c1c[nH]c2ccccc12`, the inhibition was -2.44% (inactive).
